The source of these data is ChEMBL document CHEMBL1152355, “Application of a 3,3-diphenylpentane skeleton as a multi-template for creation of HMG-CoA reductase inhibitors” (Bioorg Med Chem Lett, 2009).

Structures are written as SMILES. pIC50: −log10 of the molar value.

For test [1], the target named is T1, 3-hydroxy-3-methylglutaryl-coenzyme A reductase (Rattus norvegicus, UniProt P51639).
T1 sequence (P51639 whole entry): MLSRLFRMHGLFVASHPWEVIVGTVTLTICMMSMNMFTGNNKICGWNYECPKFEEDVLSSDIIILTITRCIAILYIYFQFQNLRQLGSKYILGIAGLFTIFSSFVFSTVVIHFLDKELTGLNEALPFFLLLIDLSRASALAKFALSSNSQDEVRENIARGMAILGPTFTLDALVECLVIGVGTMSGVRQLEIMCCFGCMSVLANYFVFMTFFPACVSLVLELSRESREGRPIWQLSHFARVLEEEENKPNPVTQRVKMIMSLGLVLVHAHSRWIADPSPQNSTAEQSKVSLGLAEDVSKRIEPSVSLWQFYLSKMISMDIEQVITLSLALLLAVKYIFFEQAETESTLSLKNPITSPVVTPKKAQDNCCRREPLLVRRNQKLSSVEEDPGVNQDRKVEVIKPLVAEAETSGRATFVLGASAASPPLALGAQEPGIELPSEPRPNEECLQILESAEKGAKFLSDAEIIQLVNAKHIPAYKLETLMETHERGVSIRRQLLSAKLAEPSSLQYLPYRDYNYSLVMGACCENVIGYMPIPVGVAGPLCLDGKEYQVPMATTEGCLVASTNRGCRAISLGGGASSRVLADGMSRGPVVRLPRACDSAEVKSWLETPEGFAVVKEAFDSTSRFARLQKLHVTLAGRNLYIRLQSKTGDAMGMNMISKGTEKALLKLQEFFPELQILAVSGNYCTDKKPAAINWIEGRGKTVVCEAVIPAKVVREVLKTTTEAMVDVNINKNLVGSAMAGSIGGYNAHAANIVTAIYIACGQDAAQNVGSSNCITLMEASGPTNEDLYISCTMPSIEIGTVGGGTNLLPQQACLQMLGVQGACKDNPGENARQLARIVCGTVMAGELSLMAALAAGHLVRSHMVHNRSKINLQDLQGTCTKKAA
In words: Inhibition of rat HMG-CoA reductase using 0.37 MBq DL-[3-14C]HMG-CoA. An outline of the steps: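 Method B used the lower substrate level, 0.37 MBq DL-[3-14C]HMG-CoA, with rat microsomal fraction (10 mg protein) at 37 °C for 30 min. Stopped with 2 M HCl, with conversion to mevalonolactone. Separation was on silica TLC with acetone/benzene 1:1, and radioactivity per spot was quantified by bioimaging. The IC50 was taken from this readout.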

The target of test [2] is T1, 3-hydroxy-3-methylglutaryl-coenzyme A reductase. As to the kind of experiment: Inhibition of rat HMG-CoA reductase using 3.7 MBq DL-[3-14C]HMG-CoA. An outline of the steps:
(§1)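 Rat HMG-CoA reductase (method A): 3.7 MBq DL-[3-14C]HMG-CoA with 10 mg microsomal protein, 37 °C for 30 min. The reaction was stopped with 2 M HCl and metabolites were converted to mevalonolactone. Products were separated by silica TLC in acetone/benzene (1:1 v/v), and spot radioactivity was read by bioimaging analyzer.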

Test [3] shares this target. In words: Inhibition of rat HMG-CoA reductase at 100 mM using 3.7 MBq DL-[3-14C]HMG-CoA. The essentials: as §1

Consider `CCC(CC)(c1ccccc1)c1ccc(/C=C/[C@@H](O)C[C@@H](O)CC(=O)O)c(-c2ccc(F)cc2)c1`, for which the pIC50 (commonly the IC50 on a negative log10 scale, so that one unit is a factor of ten) in test [1] is 6.82. As for `CCC(CC)(c1cccc(F)c1)c1ccc(/C=C/[C@@H](O)C[C@@H](O)CC(=O)O)c(C(C)C)c1`, the pIC50 in test [2] is 4.04.

For `CCC(CC)(c1ccc(F)cc1)c1ccc(/C=C/[C@@H](O)C[C@@H](O)CC(=O)[O-])cc1.[Na+]`, in test [3], the IC50 result is listed as “Not Active”. Regarding `CCC(CC)(c1ccccc1)c1ccc(/C=C/[C@@H](O)C[C@@H](O)CC(=O)O)c(C(C)C)c1`, the pIC50 in test [1] was 5.74. For `CC[C@H](C)C(=O)O[C@H]1CCC=C2C=C[C@H](C)[C@H](CC[C@@H]3C[C@@H](O)CC(=O)O3)[C@H]21` [MEVASTATIN], the pIC50 in test [1] is 7.40.
